Results published in ChEMBL document CHEMBL1130129, “Immunologically specific activation of a cephalosporin derivative of mitomycin C by monoclonal antibody beta-lactamase conjugates” (J Med Chem, 1997).
pIC50: −log10 of the molar value.

Assays:
Format in all cases: functional, cell-based
H2987 cell line [1] = assay: Inhibitory activity against H2987, human lung adenocarcinoma cell line in presence of Enterobacter cloacae bL
Outline: (§1)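 Adherent cells (4000 or 8000/well, 18 h, 37 °C, IMDM/10% FBS) washed with RPMI/10% FBS. Exposed 1 h at 37 °C to graded compound concentrations together with purified E. cloacae β-lactamase (10 µg/mL), then washed and cultured 18 h. [3H]thymidine pulse at 1 µCi/well (18 h or 6 h by seeding density). IC50 is 50% incorporation relative to untreated controls; five independent experiments.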

Clone 62 [2] = assay: Inhibitory activity against clone62, a mouse melanoma cell line in absence of Enterobacter cloacae bL
Outline: (§2)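 Cells plated at 4000 or 8000/well in IMDM with 10% FBS, left to adhere 18 h at 37 °C, then washed with RPMI/10% FBS. Compound exposure 1 h at 37 °C with no enzyme, followed by IMDM wash and 18 h culture. [3H]thymidine pulse at 1 µCi/well (18 h at 4000 cells/well, 6 h at 8000). IC50 is the concentration giving 50% incorporation versus untreated cells; mean of five experiments.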

H2987 cell line [3] = assay: Inhibitory activity against H2987, human lung adenocarcinoma cell line in absence of Enterobacter cloacae bL; outline: as §2
Clone 62 [4] = assay: Inhibitory activity against clone62, a mouse melanoma cell line in presence of Enterobacter cloacae bL; outline: as §1

Structure (SMILES) | pIC50 (H2987 cell line [1]) | pIC50 (Clone 62 [2]) | pIC50 (H2987 cell line [3]) | pIC50 (Clone 62 [4])
CO[C@@]12[C@H](COC(N)=O)C3=C(C(=O)C(C)=C(NCC4=C(C(=O)O)N5C(=O)[C@@H](NC(=O)Cc6ccccc6)[C@H]5SC4)C3=O)N1C[C@@H]1N[C@@H]12 | 5.55 | 5.46 | 4.98 | 5.85
CO[C@@]12[C@H](COC(N)=O)C3=C(C(=O)C(C)=C(NCC4=C(C(=O)O)N5C(=O)[C@@H](NC(=O)CCCC(=O)O)[C@H]5SC4)C3=O)N1C[C@@H]1N[C@@H]12 | 5.92 | 4.52 | 4.58 | 5.52
CO[C@@]12[C@H](COC(N)=O)C3=C(C(=O)C(C)=C(N)C3=O)N1C[C@@H]1N[C@@H]12 [MITOMYCIN] | – | 5.82 | 5.80 | –
